Measurements as given in ChEMBL document CHEMBL3352174, “Identification of a New RXRα Antagonist Targeting the Coregulator-Binding Site” (ACS Med Chem Lett, 2014).
Where a chain is given by its changes, count along the chain named. Activity calls are given as the source filed them. The calls are words filed in the database; no cut-off is given here.

Assays:
[1] = biological target: T1, Retinoic acid receptor RXR-alpha (Homo sapiens) (UniProt P19793); assay: Antagonist activity against RXRalpha in human A549 cells assessed as inhibition of AKT phosphorylation at 5 and 10 uM after 24 hrs by Western blotting method; assay type: cell-based
T1 sequence (whole entry): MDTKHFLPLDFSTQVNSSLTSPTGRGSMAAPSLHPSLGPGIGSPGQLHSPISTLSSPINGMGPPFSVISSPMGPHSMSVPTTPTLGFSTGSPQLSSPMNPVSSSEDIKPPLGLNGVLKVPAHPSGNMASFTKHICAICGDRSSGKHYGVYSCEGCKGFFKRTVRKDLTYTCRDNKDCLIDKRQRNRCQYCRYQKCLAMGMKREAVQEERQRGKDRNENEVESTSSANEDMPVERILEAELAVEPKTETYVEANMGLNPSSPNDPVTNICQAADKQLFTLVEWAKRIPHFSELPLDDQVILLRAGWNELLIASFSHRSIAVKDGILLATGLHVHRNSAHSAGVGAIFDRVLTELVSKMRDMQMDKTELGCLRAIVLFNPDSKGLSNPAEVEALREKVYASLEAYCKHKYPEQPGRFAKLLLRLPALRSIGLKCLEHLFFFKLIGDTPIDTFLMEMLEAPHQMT
How it was run: (§1)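 A549 or HepG2 cells were exposed to compound for 24 h, then with or without TNFα (20 ng/mL) for 30 min more. Lysates were immunoblotted for AKT activation. One of three to five similar experiments shown.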

[2] = biological target: T1, Retinoic acid receptor RXR-alpha (Homo sapiens); assay: Antagonist activity against RXRalpha in TNFalpha-stimulated human HepG2 cells assessed as inhibition of AKT phosphorylation at 5 and 10 uM pre-treated for 24 hrs before TNFalpha addition by Western blotting method; assay type: cell-based; how it was run: as §1
A549 [3] = assay: Induction of apoptosis in TNFalpha-stimulated human A549 cells assessed as PARP cleavage at 5 and 10 uM pre-treated for 24 hrs before TNFalpha addition in presence of RXRalpha siRNA by immunoblotting method; assay type: functional, cell-based
How it was run: (§2)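 A549 cells were transfected with RXRα siRNA or control siRNA for 48 h. They were then treated with compound for 24 h, followed by TNFα (20 ng/mL) for 30 min. Lysates were analyzed by Western blot for AKT activation and PARP cleavage.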

[4] = biological target: T1, Retinoic acid receptor RXR-alpha (Homo sapiens); assay: Antagonist activity against RXRalpha in human PC3 cells assessed as inhibition of AKT phosphorylation at 5 and 10 uM after 24 hrs by Western blotting method; assay type: cell-based; settings: PC-3
[5] = biological target: T1, Retinoic acid receptor RXR-alpha (Homo sapiens); assay: Antagonist activity against RXRalpha in TNFalpha-stimulated human A549 cells assessed as inhibition of AKT phosphorylation at 5 and 10 uM pre-treated for 24 hrs before TNFalpha addition in presence of RXRalpha siRNA by Western blotting method; assay type: cell-based; how it was run: as §2
[6] = tested on: T2, Retinoic acid receptor RXR-alpha (Homo sapiens), P19793 [C432W]; assay: Antagonist activity against RXRalpha C432W/F313A mutant (unknown origin) expressed in human HEK293T cells assessed as inhibition of constitutive receptor transactivation at 1 to 10 uM after 18 hrs by luciferase reporter gene based mammalian one-hybrid assay; settings: HEK-293T
T2 sequence (whole entry): T1 sequence (whole entry) with C432W

[7] = biological target: T1, Retinoic acid receptor RXR-alpha (Homo sapiens); assay: Antagonist activity against RXRalpha in human pancreatic cancer cells assessed as inhibition of AKT phosphorylation at 5 and 10 uM after 24 hrs by Western blotting method; assay type: cell-based; settings: Cancer cell lines
[8] = biological target: T3, Retinoic acid receptor RXR-gamma (Homo sapiens) (UniProt P48443); assay: Antagonist activity against RXRgamma ligand binding domain (unknown origin) expressed in human HEK293T cells assessed as inhibition of 9-cis-RA-induced receptor transactivation at 2 and 10 uM after 18 hrs by luciferase reporter gene based mammalian one-hybrid assay; assay type: cell-based; settings: HEK-293T
T3 sequence (whole entry): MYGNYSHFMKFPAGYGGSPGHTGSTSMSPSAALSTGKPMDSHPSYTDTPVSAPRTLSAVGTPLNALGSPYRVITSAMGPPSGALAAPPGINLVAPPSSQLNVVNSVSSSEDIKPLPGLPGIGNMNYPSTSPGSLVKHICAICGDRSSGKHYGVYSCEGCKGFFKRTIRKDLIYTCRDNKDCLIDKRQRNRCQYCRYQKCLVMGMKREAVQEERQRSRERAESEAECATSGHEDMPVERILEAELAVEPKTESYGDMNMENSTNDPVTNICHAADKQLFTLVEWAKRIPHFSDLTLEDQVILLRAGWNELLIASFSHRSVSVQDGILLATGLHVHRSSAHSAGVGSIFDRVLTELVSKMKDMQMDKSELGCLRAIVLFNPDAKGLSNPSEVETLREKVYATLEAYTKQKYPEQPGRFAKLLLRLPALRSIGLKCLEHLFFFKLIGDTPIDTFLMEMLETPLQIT

[9] = biological target: Retinoic acid receptor alpha/Retinoid X receptor alpha (Homo sapiens) (UniProt P10276+P19793); assay: Antagonist activity against RXRalpha/RARalpha ligand binding domain (unknown origin) expressed in human HEK293T cells assessed as inhibition of 9-cis-RA/T09-induced receptor transactivation at 2 and 10 uM after 18 hrs by luciferase reporter gene based mammalian one-hybrid assay; assay type: cell-based; settings: HEK-293T
[10] = biological target: T1, Retinoic acid receptor RXR-alpha (Homo sapiens); assay: Antagonist activity against Myc-tagged RXRalpha ligand binding domain (unknown origin) expressed in human MCF7 cells assessed as inhibition of 9-cis-RA-induced receptor transactivation at 10 uM after 18 hrs by luciferase reporter gene based mammalian one-hybrid assay; assay type: cell-based
How it was run: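 MCF-7 cells co-transfected with pG5-Luc reporter and pBind-RXRα-LBD. […] Read-out was dual-luciferase, with firefly normalized to Renilla for transfection efficiency. Single-concentration tests used 10 μM. Mean ± SD.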

A549 [11] = assay: Induction of apoptosis in human A549 cells assessed as PARP cleavage at 5 and 10 uM by immunoblotting method; assay type: functional, cell-based
How it was run: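 A549 or HepG2 cells were treated with compound for 24 h, with or without subsequent TNFα (20 ng/mL) for 30 min. Lysates were immunoblotted for PARP cleavage as the apoptosis marker. One of three to five similar experiments shown.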

inhibition [1]: Dose-dependent effect
inhibition [2]: Active
inhibition [4]: Active
inhibition [5]: inactive
inhibition [6]: Dose-dependent effect
inhibition [7]: Active
inhibition [8]: Active
inhibition [9]: inactive
inhibition [10]: Active
SMILES: Cc1cc(=O)oc2c(/C=N/NC(=O)CSc3nc4ccccc4s3)c(O)ccc12
Activity (A549 [3]): inactive
Activity (A549 [11]): Active
